Results on one compound are retold here after ChEMBL document CHEMBL4406821, “Novel dual inhibitors targeting CDK4 and VEGFR2 synergistically suppressed cancer progression and angiogenesis” (Eur J Med Chem, 2019).

Data set [1] deals with Ribosomal protein S6 kinase alpha-3 (Homo sapiens) (UniProt P51812). Put plainly: Inhibition of recombinant human RSK2 (2 to end residues) at 1 uM using KKKNRTLSVA as substrate incubated for 40 mins in presence of [gamma-33P]-ATP by scintillation counting method relative to control.
The target in data set [2] is MAP kinase-activated protein kinase 3 (Homo sapiens) (UniProt Q16644). Put plainly: Inhibition of recombinant human MAPKAPK3 (2 to end residues) at 1 uM using KKLNRTLSVA as substrate incubated for 40 mins in presence of [gamma-33P]-ATP by scintillation counting method relative to control. Summed up:
(§1)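 Tested at a single 1 uM in an outsourced commercial kinase-profiling panel, read as percent inhibition. Each value is the mean of two independent experiments.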

Data set [3] deals with Ephrin type-A receptor 3 (Homo sapiens) (UniProt P29320). Put plainly: Inhibition of recombinant human EPhA3 (578 to end residues) at 1 uM using poly(Glu, Tyr) 4:1 as substrate incubated for 40 mins in presence of [gamma-33P]-ATP by scintillation counting method relative to control.
For data set [4], the target named is Serine/threonine-protein kinase Nek7 (Homo sapiens) (UniProt Q8TDX7). Put plainly: Inhibition of recombinant human NEK7 (2 to end residues) at 1 uM using FLAKSFGSPNRAYKK as substrate incubated for 40 mins in presence of [gamma-33P]-ATP by scintillation counting method relative to control.
Serine/threonine-protein kinase Nek7 (Homo sapiens), sequence (Q8TDX7 whole entry, looked up): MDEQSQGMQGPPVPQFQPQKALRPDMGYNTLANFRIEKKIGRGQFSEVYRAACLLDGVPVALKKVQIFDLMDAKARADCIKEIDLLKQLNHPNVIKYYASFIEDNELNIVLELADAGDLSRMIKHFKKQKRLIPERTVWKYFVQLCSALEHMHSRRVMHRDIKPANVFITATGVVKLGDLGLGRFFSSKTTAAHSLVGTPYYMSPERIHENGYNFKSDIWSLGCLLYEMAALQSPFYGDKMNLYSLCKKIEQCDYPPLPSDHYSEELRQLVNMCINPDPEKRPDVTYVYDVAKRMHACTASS
Data set [5] has as its system Proto-oncogene tyrosine-protein kinase receptor Ret (Homo sapiens), P07949 [V804L]. Put plainly: Inhibition of recombinant human RET V804L mutant (658 to end residues) at 1 uM using KKKVSRSGLYRSPSMPENLNRPR as substrate incubated for 40 mins in presence of [gamma-33P]-ATP by scintillation counting method relative to control.
The target of data set [6] is Tyrosine-protein kinase HCK (Homo sapiens) (UniProt P08631). Put plainly: Inhibition of recombinant activated human HCK (230 to 497 residues) at 1 uM using GGMEDIYFEFMGGKKK as substrate incubated for 40 mins in presence of [gamma-33P]-ATP by scintillation counting method relative to control. Put shortly:
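Kinase panel profiling at 1 μM performed by Eurofins KinaseProfiler; percent inhibition reported as mean of two independent experiments.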

Data set [7] concerns the target Ephrin type-B receptor 2 (Homo sapiens) (UniProt P29323). Put plainly: Inhibition of recombinant human EPhB2 (560 to end residues) at 1 uM using poly(Glu, Tyr) 4:1 as substrate incubated for 40 mins in presence of [gamma-33P]-ATP by scintillation counting method relative to control.
Data set [8] deals with Serine/threonine-protein kinase VRK1 (Homo sapiens) (UniProt Q99986). Put plainly: Inhibition of recombinant human VRK1 at 1 uM incubated for 40 mins in presence of [gamma-33P]-ATP by scintillation counting method relative to control.
Data set [9] deals with Hepatocyte growth factor receptor (Homo sapiens), P08581 [Y1248H]. Put plainly: Inhibition of recombinant human Met Y1248H mutant (974 to end residues) at 1 uM using KKKGQEEEYVFIE as substrate incubated for 40 mins in presence of [gamma-33P]-ATP by scintillation counting method relative to control.
Another data set deals with SiHa. Put plainly: Antitumor activity against human SiHa cells xenografted in orally dosed NOD/SCID BALB/c mouse assessed as reduction in Ki67 expression measured after 21 days by hematoxylin and eosin staining based immunohistochemistry. Type of data set: functional, organism-based. Put shortly: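 Female NOD/SCID Balb/c mice, 6–8 weeks old, received 2×10^6 SiHa cells subcutaneously in the right flank. Once tumors reached 100 mm³, mice were randomized, 5 per group, and gavaged once daily for 21 days. Formalin-fixed, paraffin-embedded tumor sections were stained with Ki67 or CD31 antibody (1:100, 4 °C overnight), then biotin secondary and ABC-peroxidase/DAB, with hematoxylin counterstain.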
On the technique in general: In xenograft studies the graft and the host belong to different species.

In data set [10] the target is Serine/threonine-protein kinase TAO2 (Homo sapiens) (UniProt Q9UL54). Put plainly: Inhibition of recombinant human TAO2 (1 to 320 residues) at 1 uM using myelin basic protein as substrate incubated for 40 mins in presence of [gamma-33P]-ATP by scintillation counting method relative to control. Put shortly: as §1
Data set [11] in a line: Toxicity in BALB/c mouse assessed as effect on blood parameter by measuring eosinophils content at 40 mg/kg, po administered once two days for 4 times by hematology analyzer. The settings on record: in vivo.
Data set [12] in a line: Volume of distribution in Sprague-Dawley rat at 10 mg/kg, po by HPLC-MS analysis. Type of data set: ADME, organism-based. Particulars: in vivo.
The target of data set [13] is Serine/threonine-protein kinase Sgk3 (Homo sapiens) (UniProt Q96BR1). Put plainly: Inhibition of recombinant human SGK3 (119 to end residues) at 1 uM using GRPRTSSFAEGKK as substrate incubated for 40 mins in presence of [gamma-33P]-ATP by scintillation counting method relative to control.
Serine/threonine-protein kinase Sgk3 (Homo sapiens), sequence (Q96BR1 whole entry): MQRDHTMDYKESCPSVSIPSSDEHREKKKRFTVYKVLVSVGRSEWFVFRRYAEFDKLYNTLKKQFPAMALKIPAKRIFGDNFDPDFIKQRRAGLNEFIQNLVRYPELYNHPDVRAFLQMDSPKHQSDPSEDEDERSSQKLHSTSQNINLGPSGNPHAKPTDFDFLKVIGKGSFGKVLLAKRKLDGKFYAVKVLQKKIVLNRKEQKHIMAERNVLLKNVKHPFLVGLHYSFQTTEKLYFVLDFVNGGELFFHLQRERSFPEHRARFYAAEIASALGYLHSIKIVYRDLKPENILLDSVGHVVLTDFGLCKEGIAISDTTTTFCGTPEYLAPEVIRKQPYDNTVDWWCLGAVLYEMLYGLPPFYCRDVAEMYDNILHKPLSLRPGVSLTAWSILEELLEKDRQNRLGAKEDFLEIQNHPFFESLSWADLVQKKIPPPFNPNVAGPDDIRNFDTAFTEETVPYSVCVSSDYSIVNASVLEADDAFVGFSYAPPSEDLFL
The target in data set [14] is Serine/threonine-protein kinase PAK 1 (Homo sapiens) (UniProt Q13153). Put plainly: Inhibition of recombinant human PAK1 (150 to end residues) at 1 uM using RRRLSFAEPG as substrate incubated for 40 mins in presence of [gamma-33P]-ATP by scintillation counting method relative to control.
In data set [15] the target is Vascular endothelial growth factor receptor 2 (Homo sapiens, UniProt P35968). Put plainly: Inhibition of VEGFR2 in HUVEC cells assessed as reduction in STAT3 phosphorylation at 20 to 40 nM incubated for 48 hrs by Western blot analysis. Type of data set: cell-based. Put shortly: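 HUVECs were maintained in 1640 medium with 10% FBS. They were treated with graded concentrations for 48 h, PBS-washed and lysed in RIPA buffer. Immunoblots were probed for total and phospho VEGFR2, STAT3, Akt, Erk1 and Src, each at 1:1000. β-actin served as loading control.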
Vascular endothelial growth factor receptor 2, sequence (P35968 whole entry): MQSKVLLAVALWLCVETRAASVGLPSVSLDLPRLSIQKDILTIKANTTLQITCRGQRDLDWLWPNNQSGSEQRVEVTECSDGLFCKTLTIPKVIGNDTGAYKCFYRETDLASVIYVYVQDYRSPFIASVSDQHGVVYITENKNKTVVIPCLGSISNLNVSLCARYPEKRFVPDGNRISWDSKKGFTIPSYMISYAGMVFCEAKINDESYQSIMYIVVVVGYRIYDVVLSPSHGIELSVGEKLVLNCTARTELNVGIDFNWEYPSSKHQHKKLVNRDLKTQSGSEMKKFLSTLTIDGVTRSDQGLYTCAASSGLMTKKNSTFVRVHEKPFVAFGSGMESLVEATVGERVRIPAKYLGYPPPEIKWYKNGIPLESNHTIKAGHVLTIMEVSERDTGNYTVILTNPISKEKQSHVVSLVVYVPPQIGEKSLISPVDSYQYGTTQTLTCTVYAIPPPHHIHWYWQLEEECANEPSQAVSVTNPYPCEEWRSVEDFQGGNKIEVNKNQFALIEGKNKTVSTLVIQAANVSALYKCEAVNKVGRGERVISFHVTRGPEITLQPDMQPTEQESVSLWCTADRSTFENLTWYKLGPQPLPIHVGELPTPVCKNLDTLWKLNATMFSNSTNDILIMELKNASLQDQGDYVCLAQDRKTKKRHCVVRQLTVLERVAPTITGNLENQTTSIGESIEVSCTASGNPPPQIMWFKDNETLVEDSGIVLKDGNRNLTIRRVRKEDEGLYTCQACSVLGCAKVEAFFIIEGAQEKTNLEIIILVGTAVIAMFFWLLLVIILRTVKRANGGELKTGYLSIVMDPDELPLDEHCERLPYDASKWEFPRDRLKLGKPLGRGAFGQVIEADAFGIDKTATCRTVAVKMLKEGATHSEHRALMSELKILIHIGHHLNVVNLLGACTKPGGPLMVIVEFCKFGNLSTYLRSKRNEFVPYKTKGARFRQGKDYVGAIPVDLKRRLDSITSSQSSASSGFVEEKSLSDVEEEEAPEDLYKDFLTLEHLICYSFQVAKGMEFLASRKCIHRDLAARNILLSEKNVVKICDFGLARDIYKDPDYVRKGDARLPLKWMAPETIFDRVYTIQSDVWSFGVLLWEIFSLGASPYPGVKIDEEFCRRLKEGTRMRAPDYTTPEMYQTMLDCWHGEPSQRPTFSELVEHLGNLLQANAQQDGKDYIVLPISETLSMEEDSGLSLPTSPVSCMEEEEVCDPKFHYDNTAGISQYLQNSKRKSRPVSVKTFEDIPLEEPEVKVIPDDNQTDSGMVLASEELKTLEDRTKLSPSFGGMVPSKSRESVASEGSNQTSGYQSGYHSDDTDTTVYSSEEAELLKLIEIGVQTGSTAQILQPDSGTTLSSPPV

Data set [16] deals with Tyrosine-protein kinase Fgr (Homo sapiens) (UniProt P09769). Put plainly: Inhibition of recombinant human FGR (2 to end residues) at 1 uM using poly(Glu, Tyr) 4:1 as substrate incubated for 40 mins in presence of [gamma-33P]-ATP by scintillation counting method relative to control.
Tyrosine-protein kinase Fgr (Homo sapiens), sequence (P09769 2-529 limits assumed): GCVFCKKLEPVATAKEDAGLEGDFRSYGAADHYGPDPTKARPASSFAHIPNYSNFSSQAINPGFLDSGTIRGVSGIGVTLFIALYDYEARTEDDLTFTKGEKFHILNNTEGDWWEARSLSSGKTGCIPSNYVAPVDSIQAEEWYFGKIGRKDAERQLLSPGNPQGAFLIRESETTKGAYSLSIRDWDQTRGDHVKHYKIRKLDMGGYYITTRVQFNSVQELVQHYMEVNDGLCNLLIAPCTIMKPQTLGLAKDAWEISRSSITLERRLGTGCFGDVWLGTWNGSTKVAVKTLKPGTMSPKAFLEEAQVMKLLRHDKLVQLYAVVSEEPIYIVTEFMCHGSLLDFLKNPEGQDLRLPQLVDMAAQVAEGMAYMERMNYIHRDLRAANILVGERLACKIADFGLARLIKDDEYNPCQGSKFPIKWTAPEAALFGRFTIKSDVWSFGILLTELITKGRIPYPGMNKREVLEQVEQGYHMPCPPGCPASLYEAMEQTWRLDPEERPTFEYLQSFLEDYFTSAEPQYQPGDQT
Data set [17] deals with PI3-kinase p110-alpha/p85-alpha (Homo sapiens), P27986+P42336 [H1047R]. Put plainly: Inhibition of recombinant human full length PI3K p110alpha/p85alpha H1047R mutant at 1 uM using phosphatidylinositol 4,5-bisphosphate as substrate incubated for 40 mins in presence of [gamma-33P]-ATP by scintillation counting method relative to control. Type of data set: protein-complex assay.

The subject of data set [18] is Hepatocyte growth factor receptor (Homo sapiens), P08581 [D1246N]. Put plainly: Inhibition of recombinant human Met D1246N mutant (974 to end residues) at 1 uM using KKKGQEEEYVFIE as substrate incubated for 40 mins in presence of [gamma-33P]-ATP by scintillation counting method relative to control.
Data set [19] concerns the target Fibroblast growth factor receptor 3 (Homo sapiens) (UniProt P22607). Put plainly: Inhibition of recombinant human FGFR3 (447 to 761 residues) at 1 uM using poly(Glu, Tyr) 4:1 as substrate incubated for 40 mins in presence of [gamma-33P]-ATP by scintillation counting method relative to control. Put shortly: as §1

Activity calls are given as the source filed them. No cut-off for these calls is given here.

Tyrosine-protein kinase HCK (Homo sapiens), sequence (P08631 2-526 limits assumed): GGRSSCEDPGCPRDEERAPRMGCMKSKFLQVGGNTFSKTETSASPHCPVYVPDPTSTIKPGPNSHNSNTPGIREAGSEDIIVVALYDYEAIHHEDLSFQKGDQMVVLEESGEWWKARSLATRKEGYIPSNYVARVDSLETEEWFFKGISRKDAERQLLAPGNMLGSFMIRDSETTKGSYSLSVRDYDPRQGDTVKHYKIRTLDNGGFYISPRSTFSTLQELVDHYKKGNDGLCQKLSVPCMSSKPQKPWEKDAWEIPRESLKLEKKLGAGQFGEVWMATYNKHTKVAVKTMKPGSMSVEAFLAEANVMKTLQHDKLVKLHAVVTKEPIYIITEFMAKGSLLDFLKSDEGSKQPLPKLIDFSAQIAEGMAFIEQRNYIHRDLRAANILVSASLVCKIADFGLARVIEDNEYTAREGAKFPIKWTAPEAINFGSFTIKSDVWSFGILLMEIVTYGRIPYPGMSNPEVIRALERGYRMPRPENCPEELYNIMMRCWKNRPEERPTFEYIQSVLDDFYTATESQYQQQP
Ephrin type-B receptor 2 (Homo sapiens), sequence (P29323 whole entry): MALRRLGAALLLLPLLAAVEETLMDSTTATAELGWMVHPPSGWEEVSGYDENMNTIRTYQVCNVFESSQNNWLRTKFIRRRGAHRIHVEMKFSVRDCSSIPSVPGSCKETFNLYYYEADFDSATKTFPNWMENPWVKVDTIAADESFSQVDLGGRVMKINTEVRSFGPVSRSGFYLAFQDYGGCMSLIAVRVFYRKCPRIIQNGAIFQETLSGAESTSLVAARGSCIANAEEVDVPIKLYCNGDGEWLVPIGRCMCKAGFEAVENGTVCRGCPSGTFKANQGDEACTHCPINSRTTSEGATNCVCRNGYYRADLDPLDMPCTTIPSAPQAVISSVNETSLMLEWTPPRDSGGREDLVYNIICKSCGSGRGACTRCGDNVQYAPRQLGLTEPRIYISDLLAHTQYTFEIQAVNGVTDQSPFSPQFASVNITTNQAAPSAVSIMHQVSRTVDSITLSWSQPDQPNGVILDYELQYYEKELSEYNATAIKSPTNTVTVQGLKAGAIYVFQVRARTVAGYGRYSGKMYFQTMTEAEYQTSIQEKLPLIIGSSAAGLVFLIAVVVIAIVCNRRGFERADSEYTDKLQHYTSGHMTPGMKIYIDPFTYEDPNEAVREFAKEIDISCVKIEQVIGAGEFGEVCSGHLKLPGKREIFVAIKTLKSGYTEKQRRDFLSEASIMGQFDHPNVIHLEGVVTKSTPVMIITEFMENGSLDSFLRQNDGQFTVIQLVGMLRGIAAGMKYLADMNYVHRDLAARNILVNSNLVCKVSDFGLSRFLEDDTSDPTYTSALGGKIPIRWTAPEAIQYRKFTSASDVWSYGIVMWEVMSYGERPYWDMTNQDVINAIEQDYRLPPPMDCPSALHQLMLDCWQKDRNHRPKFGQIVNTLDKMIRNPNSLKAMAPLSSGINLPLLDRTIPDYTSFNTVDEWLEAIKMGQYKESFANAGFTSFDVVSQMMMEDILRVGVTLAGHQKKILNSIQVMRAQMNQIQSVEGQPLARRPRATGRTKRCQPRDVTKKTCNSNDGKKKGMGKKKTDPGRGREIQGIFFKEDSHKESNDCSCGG
Fibroblast growth factor receptor 3 (Homo sapiens), sequence (P22607 23-806 limits assumed): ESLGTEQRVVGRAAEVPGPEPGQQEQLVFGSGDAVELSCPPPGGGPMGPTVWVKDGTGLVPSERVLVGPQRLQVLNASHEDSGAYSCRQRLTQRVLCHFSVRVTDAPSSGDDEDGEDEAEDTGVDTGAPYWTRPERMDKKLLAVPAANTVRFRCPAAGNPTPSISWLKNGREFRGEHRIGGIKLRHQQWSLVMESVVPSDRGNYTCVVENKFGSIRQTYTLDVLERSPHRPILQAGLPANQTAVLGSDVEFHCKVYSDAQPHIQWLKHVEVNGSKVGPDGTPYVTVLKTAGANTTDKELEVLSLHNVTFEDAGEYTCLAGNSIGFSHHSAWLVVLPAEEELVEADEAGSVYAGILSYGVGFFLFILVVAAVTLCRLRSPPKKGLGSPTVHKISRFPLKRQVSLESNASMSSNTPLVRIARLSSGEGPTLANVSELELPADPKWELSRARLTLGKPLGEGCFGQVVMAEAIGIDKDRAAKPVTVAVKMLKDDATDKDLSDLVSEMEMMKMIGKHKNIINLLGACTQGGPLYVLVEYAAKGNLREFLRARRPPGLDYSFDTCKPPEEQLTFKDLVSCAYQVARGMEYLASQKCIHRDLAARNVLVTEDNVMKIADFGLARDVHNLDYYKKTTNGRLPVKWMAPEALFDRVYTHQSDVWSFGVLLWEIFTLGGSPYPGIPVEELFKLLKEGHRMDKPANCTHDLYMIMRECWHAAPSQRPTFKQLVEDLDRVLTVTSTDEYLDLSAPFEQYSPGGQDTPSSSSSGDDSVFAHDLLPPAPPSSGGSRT

Broadly, the inhibition is how much of the control response was suppressed. For `Cc1ccc(NC(=O)C2(C(=O)Nc3ccc(Nc4ncc(F)c(-c5cc(F)c6nc(C)n(C(C)C)c6c5)n4)cc3)CC2)cc1`, the inhibition in data set [1] stood at 19%; in data set [2], 0%; in data set [3], 23%; in data set [4], 3%; in [5], 42%; in data set [6], 33%. The inhibition in data set [7] was 23%; in [8], 9%; in [9], 40%; in the data set with SiHa, “Dose-dependent effect”; in data set [10], 0%; in data set [13], 11%. The inhibition came to 52% in data set [14]; 55% in data set [16]; 7% in [17]; 51% in data set [18]; 0% in data set [19]. Also, the Activity entry in data set [11] is listed as “Non-Toxic”. In [12], this compound returned a Vd of 6 L/kg. Besides, the inhibition entry in data set [15] is “Active”.
